# According to PMC7077758 (The Journal of organic chemistry, 2019):
# Assay: Thiol reactivity assay
# Assay type: physicochemical
# Conditions: room temperature, 1H NMR
# In short: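 Dehydroamino-acid peptide (typically 0.010–0.015 mmol) in DMSO-d6 with 1,3,5-trimethoxybenzene as internal standard, treated with 2 equiv cysteamine added from a freshly prepared 0.5 M stock in DMSO-d6. 1H NMR spectra were recorded over time, and loss of starting peptide was quantified from diagnostic signals against the internal standard. Peptides unreactive at room temperature were heated stepwise to 60, 80 and 100 °C.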
compound,measurement,value
C=C1CCOC1=O [α-methylene-γ-butyrolactone],time to complete consumption of the electrophile by cysteamine,≤ 5 min
